ChEMBL document CHEMBL4609999, “Novel alkoxyamide-based histone deacetylase inhibitors reverse cisplatin resistance in chemoresistant cancer cells” (Bioorg Med Chem, 2020)
Blank lines part the entries; values can stand above or below the molecule they belong to. Active and inactive are the calls of the source. The calls are words filed in the database; no cut-off is given here.

Key:
Homo sapiens [1] = organism: Homo sapiens; test: Induction of apoptosis in human Cal27CisR cells assessed as increase in caspase 3/7 activation at 0.8 uM incubated for 24 hrs by Hoechst 33342 staining based fluorescence assay; assay type: functional, cell-based
CAL-27 [2] = test: Potentiation of cisplatin-induced apoptosis in human CAL27 cells assessed as increase in caspase 3/7 activation at 0.4 uM incubated for 24 hrs followed by cisplatin addition by Hoechst 33342 staining based fluorescence assay; assay type: functional, cell-based
Summary of the method: (§1)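 Cal27 cells pretreated with HDACi at 0.4, 0.8 or 2.8 µM, then 24 h more with 3 µM cisplatin. Cal27CisR cells pretreated at 0.8 or 8 µM, then 24 h with 25 µM cisplatin. 100 µM cisplatin as positive control. Active caspase 3/7 imaged by green fluorescence, nuclei counterstained with Hoechst 33342 (blue).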

[3] = biological target: T1, Protein deacetylase HDAC6 (Homo sapiens) (UniProt Q9UBN7); test: Inhibition of HDAC6 in human CAL27 cells assessed as increase in acetylated alpha-tubulin at 1.5 uM incubated for 24 hrs by immunoblot analysis; assay type: cell-based; conditions: CAL-27
T1 sequence (whole entry): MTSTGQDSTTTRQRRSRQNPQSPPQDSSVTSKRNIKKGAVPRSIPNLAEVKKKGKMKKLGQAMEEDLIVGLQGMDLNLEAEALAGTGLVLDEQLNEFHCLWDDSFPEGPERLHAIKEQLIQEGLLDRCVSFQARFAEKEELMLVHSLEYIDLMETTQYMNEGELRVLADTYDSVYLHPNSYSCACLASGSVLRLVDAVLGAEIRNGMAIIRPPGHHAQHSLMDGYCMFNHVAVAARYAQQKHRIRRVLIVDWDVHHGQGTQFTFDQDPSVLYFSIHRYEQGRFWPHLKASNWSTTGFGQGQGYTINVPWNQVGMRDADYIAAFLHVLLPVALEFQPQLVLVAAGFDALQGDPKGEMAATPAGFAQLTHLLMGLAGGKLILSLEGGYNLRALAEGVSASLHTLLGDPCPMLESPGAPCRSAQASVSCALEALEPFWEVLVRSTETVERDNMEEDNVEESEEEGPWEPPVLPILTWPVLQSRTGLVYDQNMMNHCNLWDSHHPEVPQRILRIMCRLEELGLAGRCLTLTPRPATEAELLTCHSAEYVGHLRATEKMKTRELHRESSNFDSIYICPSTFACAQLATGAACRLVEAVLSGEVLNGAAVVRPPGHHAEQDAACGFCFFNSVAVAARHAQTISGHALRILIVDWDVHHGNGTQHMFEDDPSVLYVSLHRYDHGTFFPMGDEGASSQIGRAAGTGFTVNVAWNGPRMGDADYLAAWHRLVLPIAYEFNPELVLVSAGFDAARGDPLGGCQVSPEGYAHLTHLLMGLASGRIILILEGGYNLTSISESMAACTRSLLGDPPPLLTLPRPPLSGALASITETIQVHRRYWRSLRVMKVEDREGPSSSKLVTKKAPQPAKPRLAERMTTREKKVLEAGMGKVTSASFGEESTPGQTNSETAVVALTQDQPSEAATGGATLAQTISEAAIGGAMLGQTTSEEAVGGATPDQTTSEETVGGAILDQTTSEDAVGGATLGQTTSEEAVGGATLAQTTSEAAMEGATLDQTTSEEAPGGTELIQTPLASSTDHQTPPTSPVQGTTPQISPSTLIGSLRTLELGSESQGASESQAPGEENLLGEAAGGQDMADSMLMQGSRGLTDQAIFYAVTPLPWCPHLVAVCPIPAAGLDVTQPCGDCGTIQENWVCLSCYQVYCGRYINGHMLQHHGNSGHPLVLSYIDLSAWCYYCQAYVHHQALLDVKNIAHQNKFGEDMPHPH
Summary of the method: (§2)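 Cal27 and Cal27CisR cells incubated 24 h with vehicle or with inhibitor at 1.5, 3 or 5 µM. Western blot for α-tubulin, acetyl-α-tubulin and acetyl-histone H3.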

[4] = biological target: T2, Class 1 histone deacetylase (Homo sapiens) (UniProt Q13547+O15379+Q92769+Q9BY41); test: Inhibition of class 1 histone deacetylase in human Cal27CisR cells assessed as increase in H3 histone acetylation at 1.5 uM incubated for 24 hrs by immunoblot analysis; assay type: cell-based; summary of the method: as §2
Histone deacetylase [5] = test: Inhibition of HDAC in human A2780 cells; assay type: cell-based
A2780 = test: Cytotoxicity against human A2780 cells assessed as reduction in cell viability by MTT assay; assay type: functional, cell-based
Histone deacetylase 4 = Histone deacetylase 4 (Homo sapiens, UniProt P56524); test: Inhibition of recombinant human HDAC4
Sequence of Histone deacetylase 4 (P56524 whole entry): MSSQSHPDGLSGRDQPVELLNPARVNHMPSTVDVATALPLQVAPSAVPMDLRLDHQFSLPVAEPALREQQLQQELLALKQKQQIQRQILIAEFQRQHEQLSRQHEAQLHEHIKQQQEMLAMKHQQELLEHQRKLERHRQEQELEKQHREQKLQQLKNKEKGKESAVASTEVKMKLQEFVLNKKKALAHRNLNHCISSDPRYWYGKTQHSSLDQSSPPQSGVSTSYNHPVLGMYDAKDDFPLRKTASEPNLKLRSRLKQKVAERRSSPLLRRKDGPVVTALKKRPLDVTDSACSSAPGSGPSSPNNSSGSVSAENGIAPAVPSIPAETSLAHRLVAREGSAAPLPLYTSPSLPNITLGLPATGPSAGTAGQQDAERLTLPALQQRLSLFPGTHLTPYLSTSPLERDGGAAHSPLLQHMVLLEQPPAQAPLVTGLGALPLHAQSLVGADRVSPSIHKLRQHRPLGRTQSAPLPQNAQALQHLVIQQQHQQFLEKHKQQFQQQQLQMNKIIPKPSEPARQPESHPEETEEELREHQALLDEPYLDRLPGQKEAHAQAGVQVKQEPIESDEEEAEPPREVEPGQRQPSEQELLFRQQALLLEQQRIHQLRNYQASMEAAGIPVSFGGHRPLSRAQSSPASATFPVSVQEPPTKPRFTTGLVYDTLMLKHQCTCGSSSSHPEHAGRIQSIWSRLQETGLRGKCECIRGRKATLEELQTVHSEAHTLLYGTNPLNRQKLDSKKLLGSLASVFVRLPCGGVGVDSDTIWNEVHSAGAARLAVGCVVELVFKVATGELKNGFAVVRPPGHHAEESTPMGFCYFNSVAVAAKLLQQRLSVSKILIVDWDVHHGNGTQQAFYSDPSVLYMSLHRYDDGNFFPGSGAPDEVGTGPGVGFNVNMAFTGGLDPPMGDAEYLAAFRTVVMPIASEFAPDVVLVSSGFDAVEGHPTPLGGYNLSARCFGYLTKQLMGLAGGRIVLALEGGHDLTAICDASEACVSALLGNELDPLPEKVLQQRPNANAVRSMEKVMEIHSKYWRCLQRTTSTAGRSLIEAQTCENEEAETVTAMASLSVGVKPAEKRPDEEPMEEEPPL

CAL-27 [6] = test: Potentiation of cisplatin-induced cytotoxicity against human CAL27 cells assessed as shift factor by measuring ratio of cisplatin IC50 to cisplatin IC50 in presence of compound at 0.2 uM incubated for 72 hrs followed by cisplatin addition and measured after 72 hrs by MTT assay; assay type: functional
Summary of the method: (§3)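 MTT shift assay. Cal27 cells received HDACi at 0.2, 0.4 or 1.4 µM; Cal27CisR cells received 0.8 or 6 µM. Cells were incubated 72 h with a cisplatin range. Shift factor = cisplatin IC50 alone / cisplatin IC50 with HDACi, significance by t-test (p<0.05). Pooled mean of ≥3 experiments, each in triplicate.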

Homo sapiens [7] = organism: Homo sapiens; test: Potentiation of cisplatin-induced apoptosis in human Cal27CisR cells assessed as increase in caspase 3/7 activation at 0.8 uM incubated for 24 hrs followed by cisplatin addition by Hoechst 33342 staining based fluorescence assay; assay type: functional, cell-based; summary of the method: as §1
Histone deacetylase [8] = test: Inhibition of HDAC in human Cal27 cells; assay type: cell-based; conditions: cal-27
CAL-27 [9] = test: Cytotoxicity against human CAL27 cells assessed as reduction in cell viability by MTT assay; assay type: functional, cell-based
[10] = biological target: T2, Class 1 histone deacetylase (Homo sapiens); test: Inhibition of class 1 histone deacetylase in human CAL27 cells assessed as increase in H3 histone acetylation at 1.5 uM incubated for 24 hrs by immunoblot analysis; assay type: cell-based; conditions: CAL-27; summary of the method: as §2
[11] = biological target: T3, Protein deacetylase HDAC6 (Homo sapiens, UniProt Q9UBN7); test: Inhibition of recombinant human HDAC6
T3 sequence (Q9UBN7 whole entry): T1 sequence (whole entry)

Histone deacetylase 2 = Histone deacetylase 2 (Homo sapiens, UniProt Q92769); test: Inhibition of recombinant human HDAC2
Sequence of Histone deacetylase 2 (Q92769 whole entry): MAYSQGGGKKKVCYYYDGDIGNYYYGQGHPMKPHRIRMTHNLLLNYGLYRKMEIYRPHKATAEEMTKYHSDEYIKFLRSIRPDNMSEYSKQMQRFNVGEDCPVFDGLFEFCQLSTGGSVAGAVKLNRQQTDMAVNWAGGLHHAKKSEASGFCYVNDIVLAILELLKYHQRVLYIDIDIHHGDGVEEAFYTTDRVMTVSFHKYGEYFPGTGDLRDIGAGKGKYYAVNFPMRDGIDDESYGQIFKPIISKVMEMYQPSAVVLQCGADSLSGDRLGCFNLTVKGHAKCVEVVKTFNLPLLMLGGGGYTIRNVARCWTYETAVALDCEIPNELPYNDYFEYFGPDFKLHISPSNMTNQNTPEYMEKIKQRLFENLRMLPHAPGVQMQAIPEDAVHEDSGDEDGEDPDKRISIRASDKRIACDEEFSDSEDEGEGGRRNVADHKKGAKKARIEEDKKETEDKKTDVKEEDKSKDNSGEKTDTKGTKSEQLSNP

[12] = biological target: T1, Protein deacetylase HDAC6 (Homo sapiens); test: Inhibition of HDAC6 in human Cal27CisR cells assessed as increase in acetylated alpha-tubulin at 1.5 uM incubated for 24 hrs by immunoblot analysis; assay type: cell-based; summary of the method: as §2
CAL-27 [13] = test: Induction of apoptosis in human CAL27 cells assessed as increase in caspase 3/7 activation at 0.4 uM incubated for 24 hrs by Hoechst 33342 staining based fluorescence assay; assay type: functional, cell-based
Histone deacetylase 8 = biological target: T4, Histone deacetylase 8 (Homo sapiens, UniProt Q9BY41); test: Inhibition of recombinant human HDAC8
T4 sequence (Q9BY41 whole entry): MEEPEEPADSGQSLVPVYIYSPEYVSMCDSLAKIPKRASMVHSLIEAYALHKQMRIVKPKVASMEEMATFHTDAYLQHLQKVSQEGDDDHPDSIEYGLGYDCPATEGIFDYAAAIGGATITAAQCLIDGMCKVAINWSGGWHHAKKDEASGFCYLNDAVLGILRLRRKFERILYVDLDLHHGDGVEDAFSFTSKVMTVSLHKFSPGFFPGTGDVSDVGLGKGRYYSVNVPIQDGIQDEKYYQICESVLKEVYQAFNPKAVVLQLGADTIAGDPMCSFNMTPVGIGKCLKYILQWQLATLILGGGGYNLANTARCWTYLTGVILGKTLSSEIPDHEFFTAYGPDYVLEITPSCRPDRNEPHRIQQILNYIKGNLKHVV

[14] = Potentiation of cisplatin-induced cytotoxicity against human Cal27CisR cells assessed as shift factor by measuring ratio of cisplatin IC50 to cisplatin IC50 in presence of compound at 0.8 uM incubated for 72 hrs followed by cisplatin addition and measured after 72 hrs by MTT assay; assay type: functional; summary of the method: as §3
[15] = Potentiation of cisplatin-induced cytotoxicity against human Cal27CisR cells assessed as shift factor by measuring ratio of cisplatin IC50 to cisplatin IC50 in presence of compound at 6 uM incubated for 72 hrs followed by cisplatin addition and measured after 72 hrs by MTT assay; assay type: functional; summary of the method: as §3
[16] = biological target: T2, Class 1 histone deacetylase (Homo sapiens); test: Inhibition of class 1 histone deacetylase in human CAL27 cells assessed as increase in H3 histone acetylation at 5 uM incubated for 24 hrs by immunoblot analysis; assay type: cell-based; conditions: CAL-27; summary of the method: as §2
CAL-27 [17] = test: Potentiation of cisplatin-induced apoptosis in human CAL27 cells assessed as increase in caspase 3/7 activation at 2.8 uM incubated for 24 hrs followed by cisplatin addition by Hoechst 33342 staining based fluorescence assay; assay type: functional, cell-based; summary of the method: as §1
Homo sapiens [18] = organism: Homo sapiens; test: Potentiation of cisplatin-induced apoptosis in human Cal27CisR cells assessed as increase in caspase 3/7 activation at 8 uM incubated for 24 hrs followed by cisplatin addition by Hoechst 33342 staining based fluorescence assay; assay type: functional, cell-based; summary of the method: as §1
Homo sapiens [19] = organism: Homo sapiens; test: Induction of apoptosis in human Cal27CisR cells assessed as increase in caspase 3/7 activation at 8 uM incubated for 24 hrs by Hoechst 33342 staining based fluorescence assay; assay type: functional, cell-based
[20] = biological target: T2, Class 1 histone deacetylase (Homo sapiens); test: Inhibition of class 1 histone deacetylase in human Cal27CisR cells assessed as increase in H3 histone acetylation at 5 uM incubated for 24 hrs by immunoblot analysis; assay type: cell-based; summary of the method: as §2
CAL-27 [21] = test: Induction of apoptosis in human CAL27 cells assessed as increase in caspase 3/7 activation at 2.8 uM incubated for 24 hrs by Hoechst 33342 staining based fluorescence assay; assay type: functional, cell-based
[22] = biological target: T1, Protein deacetylase HDAC6 (Homo sapiens); test: Inhibition of HDAC6 in human CAL27 cells assessed as increase in acetylated alpha-tubulin at 5 uM incubated for 24 hrs by immunoblot analysis; assay type: cell-based; conditions: CAL-27; summary of the method: as §2
CAL-27 [23] = test: Potentiation of cisplatin-induced cytotoxicity against human CAL27 cells assessed as shift factor by measuring ratio of cisplatin IC50 to cisplatin IC50 in presence of compound at 1.4 uM incubated for 72 hrs followed by cisplatin addition and measured after 72 hrs by MTT assay; assay type: functional; summary of the method: as §3
[24] = biological target: T1, Protein deacetylase HDAC6 (Homo sapiens); test: Inhibition of HDAC6 in human Cal27CisR cells assessed as increase in acetylated alpha-tubulin at 5 uM incubated for 24 hrs by immunoblot analysis; assay type: cell-based; summary of the method: as §2

inhibition [3]: Active
inhibition [4]: Active
IC50 (Histone deacetylase [5]): 830 nM
Ki (Histone deacetylase 4): 49200 nM
IC50 (Histone deacetylase [8]): 450 nM
inhibition [10]: Active
Ki [11]: 30 nM
Ki (Histone deacetylase 2): 60 nM
inhibition [12]: Active
Ki (Histone deacetylase 8): 5690 nM
SMILES: COc1cc(OC)cc(C(=O)NOCCCCCC(=O)NO)c1
Activity (Homo sapiens [1]): Active
Activity (CAL-27 [2]): Active
IC50 (A2780): 890 nM
PF (CAL-27 [6]): 3.79
Activity (Homo sapiens [7]): Active
IC50 (CAL-27 [9]): 720 nM
Activity (CAL-27 [13]): Active
PF [14]: 12.8

IC50 (Histone deacetylase [5]): 1180 nM
Ki (Histone deacetylase 4): 93100 nM
IC50 (Histone deacetylase [8]): 1480 nM
inhibition [16]: Active
Ki [11]: 60 nM
inhibition [20]: Active
Ki (Histone deacetylase 2): 90 nM
inhibition [22]: Active
Ki (Histone deacetylase 8): 6400 nM
inhibition [24]: Active
SMILES: COc1cc(C(=O)NOCCCCCC(=O)NO)cc(OC)c1OC
IC50 (A2780): 13800 nM
PF [15]: 7.73
Activity (CAL-27 [17]): Active
Activity (Homo sapiens [18]): Active
IC50 (CAL-27 [9]): 3070 nM
Activity (Homo sapiens [19]): Active
Activity (CAL-27 [21]): Active
PF (CAL-27 [23]): 1.95
